Laboratory results published in ChEMBL document CHEMBL1132160, “Structure-antiviral activity relationship in the series of pyrimidine and purine N-[2-(2-phosphonomethoxy)ethyl] nucleotide analogues. 1. Derivatives substituted at the carbon atoms of the base” (J Med Chem, 1999).
≈ marks a conversion by molar mass, not a printed value.

Experiments:
[1] = Inhibitory activity against murine sarcoma virus induced transformation of murine C3H/3T3 embryo fibroblasts; assay type: functional, Mus musculus
Procedure, shortened: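 Murine C3H/3T3 embryo fibroblasts were seeded at 5 × 10⁵ cells/mL. After 24 h they were infected with 80 focus-forming units of MSV for 90–120 min at 37 °C. The medium was then replaced with fresh medium containing various compound concentrations, and transformation was examined microscopically after 6 days.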

Cytomegalovirus [2] = test: Inhibitory activity against cytomegalovirus (CMV) Davis strain; assay type: functional, organism-based; conditions: Human betaherpesvirus 5
Procedure, shortened: (§1)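 HEL cell cultures, grown to confluence, received 100 CCID50 of virus. After 1 h adsorption, the inoculum was removed and the cultures were incubated with serial concentrations of compound (400, 200, 100, ... μg/mL).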

Vaccinia virus = test: Inhibitory activity against vaccinia virus (VV); assay type: functional, organism-based; conditions: Orthopoxvirus vaccinia
Procedure, shortened: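 Confluent E6SM cell cultures were inoculated with 100 CCID50 of virus and left for 1 h adsorption, then residual virus was removed. Cultures were incubated with test compound at serial concentrations (400, 200, 100, ... μg/mL). Virus-induced cytopathicity was scored once it reached completion in untreated infected control cultures.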

Cytomegalovirus [3] = test: Inhibitory activity against cytomegalovirus (CMV) AD 169 strain; assay type: functional, organism-based; conditions: Human betaherpesvirus 5; procedure, shortened: as §1
[4] = test system: Human immunodeficiency virus 1; test: Inhibition of human immunodeficiency virus type 1 (HIV-1) induced cytopathogenicity in CEM cells; assay type: functional, organism-based; conditions: Human immunodeficiency virus 1, CCRF-CEM
Procedure, shortened: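 CEM cells (~3 × 10⁵ cells/mL) were infected with 100 CCID50 of HIV-1 (IIIB)/mL and plated with dilutions of compound. After 4 days at 37 °C, giant cell formation was assessed microscopically.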

Human alphaherpesvirus 2 [5] = test: Inhibitory activity against herpes simplex virus type 2 (HSV-2) G strain; assay type: functional, organism-based
Procedure, shortened: (§2)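 Confluent E6SM cell cultures were inoculated with 100 CCID50 of virus and allowed 1 h for adsorption. Residual virus was then removed, and the cells were incubated with test compound at 400, 200, 100, ... μg/mL. Viral cytopathicity was scored once it reached completion in untreated infected controls.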

Human alphaherpesvirus 1 [6] = test: Inhibitory activity against herpes simplex virus type 1 (HSV-1) KOS strain; assay type: functional, organism-based; procedure, shortened: as §2
[7] = test system: Human immunodeficiency virus 2; test: Inhibition of human immunodeficiency virus type 2 (HIV-2) induced cytopathogenicity in CEM cells; assay type: functional, organism-based; conditions: Human immunodeficiency virus 2, CCRF-CEM
Human alphaherpesvirus 2 [8] = test: Inhibitory activity against herpes simplex virus type 2 (HSV-2) Lyons strain; assay type: functional, organism-based; procedure, shortened: as §2
[9] = Inhibitory activity against herpes simplex virus type 2 (HSV-2) 196 strain; assay type: functional; procedure, shortened: as §2
Human alphaherpesvirus 1 [10] = test: Inhibitory activity against herpes simplex virus type 1 (HSV-1) McIntyre strain; assay type: functional, organism-based; procedure, shortened: as §2
Human alphaherpesvirus 1 [11] = test: Inhibition of herpes simplex virus type 1 (HSV-1) F strain; assay type: functional, organism-based; procedure, shortened: as §2

Row | SMILES | EC50 [1] | EC50 (Cytomegalovirus [2]) | EC50 (Vaccinia virus) | EC50 (Cytomegalovirus [3]) | EC50 [4] | EC50 (Human alphaherpesvirus 2 [5]) | EC50 (Human alphaherpesvirus 1 [6]) | EC50 [7] | EC50 (Human alphaherpesvirus 2 [8]) | EC50 [9] | EC50 (Human alphaherpesvirus 1 [10]) | EC50 (Human alphaherpesvirus 1 [11])
1 | CC(C)CCCCCOP(=O)(COCCn1cnc2c(Cl)nc(N)nc21)OCCCCCC(C)C | > 8 µg/mL | 1 µg/mL (≈ 1.88 µM) | > 16 µg/mL | 0.86 µg/mL (≈ 1.62 µM) | > 4 µg/mL | > 16 µg/mL | > 16 µg/mL | > 4 µg/mL | – | – | – | –
2 | Nc1nc(F)nc2c1ncn2CCOCP(=O)(O)O | 22.3 µg/mL (≈ 76.6 µM) | > 50 µg/mL | 150 µg/mL (≈ 515 µM) | > 50 µg/mL | > 100 µg/mL | 70 µg/mL (≈ 240 µM) | 70 µg/mL (≈ 240 µM) | 40 µg/mL (≈ 137 µM) | – | – | – | –
3 | Cc1nc(N)nc2c1ncn2CCOCP(=O)(O)O | 30 µg/mL (≈ 104 µM) | > 50 µg/mL | > 400 µg/mL | > 50 µg/mL | > 100 µg/mL | 400 µg/mL (≈ 1390 µM) | > 200 µg/mL | > 100 µg/mL | – | – | – | –
4 | Nc1nc(=O)n(CCOCP(=O)(O)O)cc1Br | 19.2 µg/mL (≈ 58.5 µM) | 33 µg/mL (≈ 101 µM) | > 400 µg/mL | 30 µg/mL (≈ 91.4 µM) | > 100 µg/mL | 150 µg/mL (≈ 457 µM) | 20 µg/mL (≈ 61 µM) | > 100 µg/mL | 70 µg/mL (≈ 213 µM) | 100 µg/mL (≈ 305 µM) | 70 µg/mL (≈ 213 µM) | 40 µg/mL (≈ 122 µM)
5 | CC(C)OP(=O)(COCCn1cnc2c(O)nc(N)nc21)OC(C)C | 13.5 µg/mL (≈ 36.2 µM) | > 50 µg/mL | – | > 50 µg/mL | > 100 µg/mL | 400 µg/mL (≈ 1070 µM) | 240 µg/mL (≈ 643 µM) | > 100 µg/mL | 240 µg/mL (≈ 643 µM) | 240 µg/mL (≈ 643 µM) | 80 µg/mL (≈ 214 µM) | 240 µg/mL (≈ 643 µM)
6 | O=P(O)(O)COCCn1cnc2c(S)ncnc21 | > 200 µg/mL | 20 µg/mL (≈ 68.9 µM) | > 400 µg/mL | 25 µg/mL (≈ 86.1 µM) | > 100 µg/mL | > 400 µg/mL | > 400 µg/mL | > 100 µg/mL | > 400 µg/mL | > 400 µg/mL | > 400 µg/mL | > 400 µg/mL
7 | NC1=NC2N=CC=NC2C(=O)N1CCOCP(=O)(O)O (stereo not drawn) | 26.5 µg/mL (≈ 87.4 µM) | > 50 µg/mL | 200 µg/mL (≈ 660 µM) | > 50 µg/mL | > 100 µg/mL | 70 µg/mL (≈ 231 µM) | 70 µg/mL (≈ 231 µM) | > 100 µg/mL | 70 µg/mL (≈ 231 µM) | 150 µg/mL (≈ 495 µM) | 150 µg/mL (≈ 495 µM) | 150 µg/mL (≈ 495 µM)
8 | CC(C)OP(=O)(COCCn1c(Br)nc2c(N)nc(N)nc21)OC(C)C | > 40 µg/mL | 20 µg/mL (≈ 44.3 µM) | > 400 µg/mL | 25 µg/mL (≈ 55.4 µM) | > 100 µg/mL | > 400 µg/mL | > 400 µg/mL | > 100 µg/mL | 300 µg/mL (≈ 665 µM) | > 400 µg/mL | > 400 µg/mL | > 400 µg/mL
9 | Nc1nnc(N)c2c1ncn2CCOCP(=O)(O)O | 124 µg/mL (≈ 430 µM) | > 50 µg/mL | > 200 µg/mL | > 50 µg/mL | > 100 µg/mL | > 200 µg/mL | > 200 µg/mL | > 100 µg/mL | > 200 µg/mL | > 200 µg/mL | > 200 µg/mL | > 200 µg/mL
10 | Nc1cc(N)c2ncn(CCOCP(=O)(O)O)c2n1 | 142 µg/mL (≈ 494 µM) | > 50 µg/mL | > 400 µg/mL | > 50 µg/mL | > 100 µg/mL | 300 µg/mL (≈ 1040 µM) | 300 µg/mL (≈ 1040 µM) | > 100 µg/mL | 300 µg/mL (≈ 1040 µM) | > 400 µg/mL | > 400 µg/mL | > 400 µg/mL
11 | Nc1cccc2c1ncn2CCOCP(=O)(O)O | > 200 µg/mL | > 50 µg/mL | > 400 µg/mL | > 50 µg/mL | > 100 µg/mL | > 400 µg/mL | > 400 µg/mL | > 100 µg/mL | – | – | – | –
12 | CC(C)OP(=O)(COCCn1cnc2c(S)ncnc21)OC(C)C | > 40 µg/mL | > 50 µg/mL | > 400 µg/mL | > 50 µg/mL | > 100 µg/mL | > 400 µg/mL | > 400 µg/mL | > 100 µg/mL | – | – | – | –
13 | CC(C)CCCCCOP(=O)(COCCn1cnc2nc(N)nc(Cl)c21)OCCCCCC(C)C | > 8 µg/mL | > 5 µg/mL | > 16 µg/mL | 5 µg/mL (≈ 9.4 µM) | > 4 µg/mL | > 16 µg/mL | > 16 µg/mL | > 4 µg/mL | – | – | – | –
14 | Nc1nc(O)nc2c1ncn2CCOCP(=O)(O)O | 123 µg/mL (≈ 425 µM) | > 50 µg/mL | > 50 µg/mL | > 50 µg/mL | > 100 µg/mL | > 400 µg/mL | > 400 µg/mL | > 100 µg/mL | – | – | – | –
15 | Nc1ncnc2c1ncn2CCOCP(=O)(O)O [ADEFOVIR] | – | 77 µg/mL (≈ 282 µM) | – | 30 µg/mL (≈ 110 µM) | – | 1.1 µg/mL (≈ 4.03 µM) | 3.6 µg/mL (≈ 13.2 µM) | – | – | – | – | –
